Screening data (PubChem)
In the library only some 1.6% were active in any assay of this set; here they are far more common.
HDAC3 inhib: blocks human histone deacetylase 3. O15379. recombinant HDAC3, fluorogenic peptide/trypsin coupled, fluorescence. inhibition, % at 8.3 µM. actives 0.15% (n = 320,000). AID 2718; in the data active = inhibition above about 26%, passing the limit was not always enough; inconclusive = no clear call, values can overlap the other calls
LANA-H2B inh: blocks KSHV LANA binding to histone H2A/H2B; Q9QR71; cell-free LANA-H2A/H2B peptide, fluorescence polarization; inhibition, % (concentration not given with the values); actives 0.6% (n = 320,000); AID 2629; in the data active = inhibition mostly above about 10%, no sharp cut-off; inactive = mostly below about 6.7%
Target sequence (Q9QR71 whole entry, looked up): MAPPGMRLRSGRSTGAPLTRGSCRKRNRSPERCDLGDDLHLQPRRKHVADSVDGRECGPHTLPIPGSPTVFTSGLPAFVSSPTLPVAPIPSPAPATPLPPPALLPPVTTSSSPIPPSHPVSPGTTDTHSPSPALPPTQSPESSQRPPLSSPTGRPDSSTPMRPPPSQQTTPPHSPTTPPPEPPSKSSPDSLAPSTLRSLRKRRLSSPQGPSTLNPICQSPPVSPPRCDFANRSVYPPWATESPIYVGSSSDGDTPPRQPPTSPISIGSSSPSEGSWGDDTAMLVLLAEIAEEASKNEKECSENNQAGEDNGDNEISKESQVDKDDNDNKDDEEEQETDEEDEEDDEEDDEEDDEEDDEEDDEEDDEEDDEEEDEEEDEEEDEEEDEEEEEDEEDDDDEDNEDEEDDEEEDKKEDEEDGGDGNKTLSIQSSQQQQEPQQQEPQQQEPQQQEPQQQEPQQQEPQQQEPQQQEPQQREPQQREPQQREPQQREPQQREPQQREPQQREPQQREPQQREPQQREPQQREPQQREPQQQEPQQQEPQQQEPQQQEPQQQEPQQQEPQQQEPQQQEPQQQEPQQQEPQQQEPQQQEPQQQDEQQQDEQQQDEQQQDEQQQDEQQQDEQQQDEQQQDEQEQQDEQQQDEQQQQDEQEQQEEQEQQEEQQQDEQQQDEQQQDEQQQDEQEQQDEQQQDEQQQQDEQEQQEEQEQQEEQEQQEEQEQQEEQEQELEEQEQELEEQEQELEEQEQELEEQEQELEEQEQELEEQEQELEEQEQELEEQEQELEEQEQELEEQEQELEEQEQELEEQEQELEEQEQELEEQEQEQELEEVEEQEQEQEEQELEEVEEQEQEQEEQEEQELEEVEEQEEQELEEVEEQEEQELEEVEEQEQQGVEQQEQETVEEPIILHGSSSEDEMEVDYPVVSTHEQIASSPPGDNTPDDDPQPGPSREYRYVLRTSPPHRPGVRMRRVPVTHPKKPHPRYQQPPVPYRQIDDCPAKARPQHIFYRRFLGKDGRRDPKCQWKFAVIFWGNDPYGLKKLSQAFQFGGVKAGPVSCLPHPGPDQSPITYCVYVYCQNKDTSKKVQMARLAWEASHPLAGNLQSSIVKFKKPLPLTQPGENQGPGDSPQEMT
T cell modulator: modulates CD8 T cell binding to vesicles; 2C CD8+ T cell-vesicle binding, flow cytometry; hits give low values; response (vesicle binding), % at 7 µM; actives 0.068% (n = 330,000);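 active = response, share of CD8 T cells binding vesicles, and their 90th percentile fluorescence all below set limits, cut at about 80% in these data, passing the limit was not always enough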;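 also: values below 100% mean blocked vesicle binding to the CD8+ T cells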
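System: murine 2C transgenic CD8+ T lymphocytes; also added: QL9-loaded Drosophila micro-vesicles; times: binding 1.5 h at 37 °C; measured by: flow cytometry, PE anti-B7-1 (FL2) versus Alexa647 anti-CD8 (FL8), PFA-fixed; control set: Peptide-free naked vesicles (low) and QL9 vesicles with 0.7% DMSO vehicle (high)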
Arrestin-AP2 inh: blocks beta-arrestin peptide binding to AP2 adaptin; actives 0.31% (n = 340,000); FITC-arrestin peptide / GST-AP2 beads, flow cytometry; AP2 beta2 appendage carries R879A mutation; inhibition, % at 10 µM;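 active = inhibition above a set limit, near 3 SD of compounds lacking own fluorescence, cut at about 54% in these data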
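System: GST-tagged AP2 beta2-adaptin appendage (R879A) on 4 µm glutathione beads / Reagent: FITC-arrestin peptide, 50 nM / Detection: HyperCyt-sampled flow cytometry, FL1 channel, ex 488/em 535 nm / Timing: 12 min plus 1 h, RT / Buffer or medium: PBS plus Tween 20 (0.05%) and BSA (0.1%)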
Pemphigus Ab inh: inhibitors of pemphigus antibody binding to human desmoglein-3. P32926. DSG3-coupled beads, scFv-anti-DSG3-GFP binding, flow cytometry; hits give low values. binding (percent of control), % at 10 µM. actives 0.48% (n = 310,000). AID 588358;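 active = binding more than 3 SD below its plate's average and above zero; inconclusive = below that plate limit but binding exactly zero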;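 also: hits lower antibody fragment binding to DSG3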
GASC-1 inh: human JMJD2C demethylase inhibition; Q9H3R0; GST-JMJD2C(1-420) H3K9me3 demethylation, DELFIA europium; inhibition, % at 2.35 µM; actives 0.069% (n = 330,000); AID 2099;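 active = more than half of a compound's replicate wells show inhibition beyond 50%, single wells judged on their own value; inconclusive = some, but no more than half, of replicates pass 50% inhibition; inactive = no replicate passes 50% inhibition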;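 also: signal counts dimethyl H3K9 product captured on neutravidin plate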
A number is an active result; 0 = inactive; ? = inconclusive; - = no result given; + = active, no number.

SMILES | HDAC3 inhib | LANA-H2B inh | T cell modulator | Arrestin-AP2 inh | Pemphigus Ab inh | GASC-1 inh
O=C(O)CSc1ccn(Cc2ccccc2)c1 | - | - | - | - | 0 | -
CC(Oc1ccc2c(c1)oc(=O)c1ccccc12)C(=O)NCCN1CCOCC1 (stereo not drawn) | 0 | 0 | 0 | 0 | 0 | ?
NS(=O)(=O)c1ccc2nc(NC(=O)c3ccc4ncsc4c3)sc2c1 | 0 | 0 | 0 | 0 | - | 0
CC(C)(C)OC(=O)NCCCC[C@H](NC(=O)c1[nH]cnc1C(=O)N[C@@H](Cc1ccccc1)C(=O)OCc1ccccc1)C(=O)OC(C)(C)C | 38.3 | 0 | 0 | 0 | 0 | -
Cc1ccccc1NS(=O)(=O)c1ccc(NC(=O)CSCc2ccc(Br)cc2)cc1 | 0 | 0 | 0.0 | 0 | 0 | 0
COc1ccc(CNC(=O)c2c(O)c3cc(OC)c(OC)cc3[nH]c2=O)cc1OC | 0 | 0 | 0 | 0 | 78.9 | 0
COc1ccc(CNC(=O)c2ccc(-c3ccccc3)cc2)cc1 | 0 | 0 | 0 | 0 | 0 | 0
Cc1ccc(C)c(N2CCN(CC3CCCCC3)CC2)c1 | 0 | 0 | 0 | 0 | 0 | 0
CC(C)(C)OC(=O)NCCCC[C@H](NC(=O)c1[nH]cnc1C(=O)Nc1ccccc1)C(=O)OC(C)(C)C | 36.7 | 0 | 0 | 0 | 0 | 0
COc1ccc(NC(=O)Nc2ccc(O)c3ccccc23)cc1 | 0 | 0 | 37 | 0 | 0 | 0
O=C1Nc2ccccc2Nc2ncccc21 | 0 | 15 | 0 | 0 | 0 | 0
CCn1c(S(=O)(=O)O)nc2ccccc21 | 0 | 0 | 0 | 0 | 0 | 0
CC(C)Oc1ccc(C(=O)Nc2ccc(NC(=O)c3ccco3)c(Cl)c2)cc1 | 0 | 0 | 0 | 0 | 54.1 | 0
COc1ccc(C(=O)Nc2ccc(S(=O)(=O)Nc3nccc(C)n3)cc2)cc1 | 0 | 0 | 0 | 0 | 0 | 0
O=C(/C=C/c1cccc(F)c1)Nc1cc(S(=O)(=O)N2CCOCC2)ccc1N1CCCC1 | 0 | 0 | 0 | 0 | -24.2 | 0
CCn1nc(NS(=O)(=O)c2ccccc2)c2cc3ccc(C)cc3nc21 | 0 | 0 | 0 | 0 | 0 | 0
O=c1c2c([N+](=O)[O-])cc([N+](=O)[O-])cc2sn1-c1ccc(Br)cc1 | ? | 0 | 0 | 0 | -121.2 | 0
CCOC(=O)C1=C(COC(=O)c2ccc(OC(C)C)cc2)NC(=O)NC1C (stereo not drawn) | 0 | 0 | 0 | 0 | 0 | 0
CCCN(C(=O)C1=COCCO1)c1c(N)n(Cc2ccccc2)c(=O)[nH]c1=O | 0 | 0 | 0 | 0 | 0 | 0
CCCCOC(=O)CSc1nc(N)c(C#N)c(-c2ccc(OC)cc2)c1C#N | 0 | 0 | 0 | 0 | -28 | 0
CC1CCCCN1CCNC(=O)c1ccc2c(c1)N(Cc1cccc(Cl)c1)C(=O)c1ccccc1S2=O (stereo not drawn) | 0 | 18 | 0 | 0 | 0 | 0
O=[N+]([O-])c1ccc(F)cc1F | 0 | 51.5 | 0 | 0 | 0 | 0
CCCCOC(=O)CSc1nc(N)c(C#N)c(-c2ccc(OCC)cc2)c1C#N | 0 | 0 | 0 | 0 | 80 | 0
CC(NC(=O)CN1C(=O)NC2(CCCCCC2)C1=O)c1ccccc1 (stereo not drawn) | 0 | 78 | 0 | 0 | 0 | 0
CC1(C)CNC(=O)c2sc(NC(=O)c3ccccc3)nc2C1 | 0 | 18.2 | 0 | 0 | 0 | 0
SMILES | HDAC3 inhib | LANA-H2B inh | T cell modulator | Arrestin-AP2 inh | Pemphigus Ab inh | GASC-1 inh
OCC1CCCCN1CC(O)COC(c1ccc(F)cc1)c1ccc(F)cc1 (stereo not drawn) | 0 | 0 | 0 | 0 | 0 | 0
O=C1N=c2ccccc2=C1c1sc(Nc2cccc(O)c2)nc1O | 0 | 0 | 0 | 0 | 0 | 0
COc1ccc(CN2CCCCC2C)cc1C (stereo not drawn) | 0 | 0 | 0 | 0 | 0 | 0
O=C(Nc1nc(-c2ccccc2)c(-c2ccccc2)s1)c1ccc(S(=O)(=O)N2CCCC2)cc1 | 0 | 0 | 0 | 0 | 82 | 0
Cc1ccc(-c2nc3sc(C#N)c(N)n3c(=O)c2C#N)cc1 | 0 | 0 | 0 | 0 | 68 | 0
O=C(CSc1nc2ccccc2c(=O)n1-c1ccccc1F)NC1CCS(=O)(=O)C1 (stereo not drawn) | 0 | 123.9 | 0 | 0 | 0 | 0
CC(=O)C1=C(C)NC2=C(C(=O)c3ccccc32)C1c1ccccc1 (stereo not drawn) | 0 | 0 | 0 | 0 | 0 | 0
CSCCC(NC(=O)c1ccccc1Cl)C(=O)Nc1ccncc1 (stereo not drawn) | - | - | - | 0 | 0 | -
COC(=O)C(C)SC1=N/C(=C/c2ccc(-n3cncn3)cc2)C(=O)N1 (stereo not drawn) | 0 | 0 | 0 | 0 | 0 | 0
Cc1cccc(OCc2nnc(SCC(=O)Nc3ccc(C)c(C)c3)o2)c1 | 0 | 0 | 0 | 0 | 66 | 0
Nc1cc(OC(=O)c2cccs2)nn1S(=O)(=O)c1ccc(F)cc1 | 70.0 | 0 | 0 | 0 | 0 | 0
CCCCN1C(=O)C(CC(=O)NCCN2CCOCC2)CC(C(=O)N(C(C)C)C(C)C)=C1C (stereo not drawn) | - | - | - | - | 0 | -
CCOc1ccccc1NC(=O)Cn1c(=O)n(CCC(=O)NC2CCCC2)c(=O)c2ccccc21 | 0 | 31 | 0 | 0 | 0 | 0
CCSc1nnc(NC(=O)CSc2nnc(CNC(=O)c3ccc(OC)cc3)o2)s1 | 0 | 0 | 0 | 0 | -2.6 | 0
COc1ccc(C(=O)CCC(C)(C)[N+](=O)[O-])cc1OC | 0 | 0 | 60 | 0 | - | 0
CCOc1ccc(N(CC(=O)NCc2ccc(Cl)cc2)S(=O)(=O)c2ccccc2)cc1 | 0 | 0 | 0 | 0 | -57 | 0
CCCn1c(CNS(=O)(=O)c2ccc(C)cc2)nc2ccccc21 | 0 | 0 | 0 | 0 | 66.3 | 0
NS(=O)(=O)c1ccc(CCNC(=O)COC(=O)c2nc(Cl)ccc2Cl)cc1 | 0 | - | 0 | 0 | 0 | 0
Cn1c(CNC(=O)c2ccc3c(c2)OCO3)nnc1SCC(=O)Nc1ccccc1F | 0 | 0 | 0 | 0 | 0 | 0
C=CCC[C@@H](Cc1ccc(F)cc1)C(=O)OCCNC(=O)[C@@H](CC=C)CC(=O)N[C@@H](CO)Cc1ccccc1 | 0 | 26 | 0 | 0 | 0 | 0
CC(C)(Oc1ccc(Cl)cc1)C(=O)OCc1nc2ccsc2c(=O)[nH]1 | 0 | 0 | 0 | 0 | 0 | 0
CC(C)(C)c1ccc(C(=O)N2CCN(c3nc4ccccc4o3)CC2)cc1 | 0 | 0 | 0 | 0 | 0 | 0
O=C(Cc1cccs1)Nc1cccc(C(=O)Nc2ccc(C(=O)O)cc2)c1 | 0 | 51 | 0 | 0 | 0 | 0
Cc1ccc(S(=O)(=O)CC(=O)c2cc3cccc(C)c3oc2=O)cc1 | 0 | 0 | 0 | 0 | 49 | 0
CC(C)Nc1nc(-c2ccncc2)nc(-c2ccccc2)c1C#N | 0 | 0 | 0 | 0 | 0 | 0
CC1(OC(=O)CCc2ccccc2)C(=O)C=C2C=C(c3ccc(C#N)cc3)N(Cc3ccccc3)C=C2C1=O (stereo not drawn) | 0 | 0 | 0 | 0 | 0 | 0
Cc1ccc(S(=O)(=O)N(C)C)cc1NC(=O)C(C)OC(=O)C1CCCC1 (stereo not drawn) | 0 | 0 | 0 | 0 | 0 | 0
